Test results reported in the RNAGym collection of RNA variant scans (doi:10.1126/science.aae0568).
Fewer inactive variants are shown than the library holds.

B1: tRNA (parent)
chain: GUUCCGUUGGCGUAAUGGUAACGCGUCUCCCUCCUAAGGAGAAGACUGCGGGUUCGAGUCCCGUACGGAACG

Variants of: B1
Assay: yeast fitness relative to wild type (ratio to wild type); higher = fitter; tRNA-Arg(CCU), competitive growth, 37 C, YPD
Summary of the method: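 For this measurement, the tRNA-Arg(CCU) gene was varied by chemical synthesis at a 3% per-site mutation rate across 69 sites, and each variant was placed at the native genomic locus in Saccharomyces cerevisiae. The pooled strains went through a 24-hour competition in YPD at 37°C in six parallel replicates, with amplicons from start and end populations read by 100-nucleotide paired-end sequencing. Darwinian fitness relative to wild type followed from the change in each genotype's frequency. Genotypes needed ≥ 100 starting reads, and estimates < 0.5 were set to 0.5.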

GUUCCGUUGGUGUAAUGGUAACGCGUCUCCUUCCUAUGGAGAAGACUGCGGGUUCGAGUCCCGUACGGAUCG [C11U C31U A37U A70U] and GUUCCGUUGGUGUAAUGGUAACGCGUCUCCGUCCUAAGGAGAAGACUGCGGGUUUGAGUCUCGUGCGGAACG [C11U C31G C55U C61U A65G] cannot be ordered by yeast fitness: ≤ 0.5 for the first, ≤ 0.5 for the second.

Going from GUUCCGUUGGUGUAAUGGUAACGCGUCUCCGUCCUAAGGAGAAGACUGCGGGUUCGUGUCCCGUACGGAACG [C11U C31G A57U] to GUUCCGUUGGUGUAAUGGUAACGCGUCUCUCUCCUAAGGAGAAGACUGCGGGUUCGAGUCCCGUUGGGAACG [C11U C30U A65U C66G], the yeast fitness rises from 0.533 to 0.585.

Going from GUUCCGUUGGUGUAAUGGUAACGCGUCUGCCUCCUAAGGAGAAGACUGCGGGUUGGGGUCCCGUACGGAACG [C11U C29G C55G A57G] to GUUCCGUUGGUGUAAUGGUAACGCGUCUCCAUCCUAAGGAGAAGACUGCGCGUUCGAGUCCCGUACGGAACG [C11U C31A G51C], the yeast fitness rises from ≤ 0.5 to 0.532.

First: GUUCCGUUGGUGUAAUGGUAACGCGUCUUCCUCCUAAGGAGAAGACUGCGGGUUCGAGUCCCGUACAGAUCG [C11U C29U G67A A70U]
Second: GUUCCGUUGGUGUAAUGGUAACGCGUCUUCCUCCUAAGGAGAAGACCGCGGGUUCGAGUCCCGUACAGAUCG [C11U C29U U47C G67A A70U]
The yeast fitness of the first is higher: 0.578 for the first, ≤ 0.5 for the second.

GUUCCGUUGGUGUAAUGGUAACGCGUCUCCCUCAUCAGGAGAAGACUGCGGGUUCGAGUCCCGUACGGAACG [C11U C34A A36C] and GUUCCGUUGGUGUAAUGGUAACGCGUCUCGCUCCUAAGGUGAAGACUGCGGGUACGAGUCCCGUACGGAACG [C11U C30G A40U U54A] cannot be ordered by yeast fitness: ≤ 0.5 for the first, ≤ 0.5 for the second.

GUUCCGUUGGUGUAAUGGUAACGCGUCUCCUUCCUAAGGAGCAAUCUGCGGGUUCGAGUCCCGUACGGAACG [C11U C31U A42C G44A A45U] and GUUCCGUUGGUGUAAUGGUAACGCGUCUCCGUCCUAAGGAGAAGACUGGGGGUUCGAGUCCUGUACCGAACG [C11U C31G C49G C62U G67C] cannot be ordered by yeast fitness: ≤ 0.5 for the first, ≤ 0.5 for the second.

First: GUUCCGUUGGUGUAAUGGUAACGCGUCUCCAUCCUAAGGAGAAGACUGCGGGUUCGAGUCCCGUACGGAACG [C11U C31A]
Second: GUUCCGUUGGUGUAAUGGUAACGCGUCUCCUUCCUAAGGAGAAGACUGCGGGUUCGAGUCCCGUACGGAACG [C11U C31U]
The yeast fitness of the first is lower: 0.725 for the first, 0.804 for the second.

GUUCCGUUGGUGUAAUGGUAACGCGUCUCCGUCCUAUGGAGAAGACUGCGCGUUCGAAUCCCGUACGGAACG [C11U C31G A37U G51C G58A] and GUUCCGUUGGUGUAAUGGUAACGCGUCUCCGUUCUACGGAGAAGACUGCGGGUUCGAGUCCCGUUCGGAACG [C11U C31G C33U A37C A65U] cannot be ordered by yeast fitness: ≤ 0.5 for the first, ≤ 0.5 for the second.

Going from GUUCCGUUGGUGUAAUGGUAACGCGUCUCCGUCCUAAGGAGAAGAAUGCGGGUUCGAGUCCCGUACGGAACG [C11U C31G C46A] to GUUCCGUUGGUGUAAUGGUAACGCGUCUCCGUCCUAAGGAGAAGAGUGCGGGUUCGAGUCCCGUACGGAACG [C11U C31G C46G], the yeast fitness rises from 0.629 to 0.673.

Going from GUUCCGUUGGUGUAAUGGUAACGCGUCUGCUUCCUAAGGAGAAGACUGCGGGUUCGAGUCCCGUACGGAACG [C11U C29G C31U] to GUUCCGUUGGUGUAAUGGUAACGCGUCUCCCUCAUAAGGAGAAGACUGCGGGUUCGAGUCUCGUACGGAACG [C11U C34A C61U], the yeast fitness falls from 0.531 to ≤ 0.5.

Compared with GUUCCGUUGGUGUAAUGGUAACGCGUCUCGCUCCUAAGGUGAAGUCUGCGGGUUGGAGUCCCGUACGGAACG [C11U C30G A40U A45U C55G], GUUCCGUUGGUGUAAUGGUAACGCGUCUUCCUCCUAAGGAGAAGCCUGCGGGUUCGAGUGCCGUCCGGAACG [C11U C29U A45C C60G A65C] is lower in yeast fitness: 0.604 for the first, ≤ 0.5 for the second.

First: GUUCCGUUGGUGUAAUGGUAACGCGUCUCCUUCCUAAGGAGAAGACUGCGCGUUCGAGUCCCGUACGGAACG [C11U C31U G51C]
Second: GUUCCGUUGGUGUAAUGGUAACGCGUCUCCUUCCUAAGGAGAAGACUGCGGGUUCGACUCCCGUACGGAACG [C11U C31U G58C]
The yeast fitness of the first is lower: ≤ 0.5 for the first, 0.643 for the second.

GUUCCGUUGGUGUAAUGGUAACGCGUCUCCGUCCUAAGGAGAAGCCUGCGGGUUCGAGUCCCGUACGGAACG [C11U C31G A45C] and GUUCCGUUGGUGUAAUGGUAACGCGUCUCCCUCAUCAGGAGAAGACUGCGGGUUCGAGUCCCGUACCGAACG [C11U C34A A36C G67C] cannot be ordered by yeast fitness: ≤ 0.5 for the first, ≤ 0.5 for the second.

Going from GUUCCGUUGGUGUAAUGGUAACGCGUCUCCCUCGUAACGAGAAGACUGCGGGUUCGAGUCUCGUACGGAACG [C11U C34G G38C C61U] to GUUCCGUUGGUGUAAUGGUAACGCGUCUCUCUCCUAAGGAGAAGACUGCGGGUUGGAGUCCCGUACGGAACG [C11U C30U C55G], the yeast fitness rises from ≤ 0.5 to 0.541.

Going from GUUCCGUUGGUGUAAUGGUAACGCGUCUCCCUCAUAAGGAGAAGACUGCGGGUUCGAGUCCCGUACGGAGCG [C11U C34A A70G] to GUUCCGUUGGUGUAAUGGUAACGCGUCUUCCUCCUAAAGAGAAGACUCCGGGUUCGAGUCCGGUACGGAACG [C11U C29U G38A G48C C62G], the yeast fitness falls from 0.581 to ≤ 0.5.

GUUCCGUUGGUGUAAUGGUAACGCGUCUCGCUCCUAAGGAGAAGACUGCGGGUUCCAGUCCCGUACGGAACG [C11U C30G G56C] and GUUCCGUUGGUGUAAUGGUAACGCGUCUCCCUGCUAAGGAGAAGACUGCGGGUACGAGUCCCGAACGGAACG [C11U C33G U54A U64A] cannot be ordered by yeast fitness: ≤ 0.5 for the first, ≤ 0.5 for the second.

First: GUUCCGUUGGUGUAAUGGUAACGCGUCUCACUCCUAAGGAGAAGACAGCGGGUUCGAGUCCCGUACGGAACG [C11U C30A U47A]
Second: GUUCCGUUGGUGUAAUGGUAACGCGUCUCCUUCCUAAGGAGAAGACCGCGGGUUCGAGUCCCGUACGGAACG [C11U C31U U47C]
The yeast fitness of the first is lower: 0.57 for the first, 0.78 for the second.

First: GUUCCGUUGGUGUAAUGGUAACGCGUCUUCCUCCUAAGGAGAAGACUGCGGGUUCGAGUCCCGUAUGGAACG [C11U C29U C66U]
Second: GUUCCGUUGGUGUAAUGGUAACGCGUCUCCCUCAUAAGGAGAAGAUUGCGGGUUCGAGUCCCGUACGGAACG [C11U C34A C46U]
The yeast fitness of the first is higher: 0.603 for the first, ≤ 0.5 for the second.

Going from GUUCCGUUGGUGUAAUGGUAACGCGUCUCCGUCCUAAGGAGAAGACUGGGGGUUCGAGUCCCGUACGGAACG [C11U C31G C49G] to GUUCCGUUGGUGUAAUGGUAACGCGUCUGCCUCCUACGGAGUAGACUGCGGGUUCGGGUCUCGUACAGAACG [C11U C29G A37C A42U A57G C61U G67A], the yeast fitness falls from 0.696 to ≤ 0.5.
